According to paper PMC2741613 (Journal of the American Chemical Society, 2009):

Assays:
Format in all cases: biochemical
[1] = target: T1, TC-PTP (Homo sapiens, UniProt P17706); test: TC-PTP-catalyzed pNPP hydrolysis inhibition
T1 sequence (P17706 1-415): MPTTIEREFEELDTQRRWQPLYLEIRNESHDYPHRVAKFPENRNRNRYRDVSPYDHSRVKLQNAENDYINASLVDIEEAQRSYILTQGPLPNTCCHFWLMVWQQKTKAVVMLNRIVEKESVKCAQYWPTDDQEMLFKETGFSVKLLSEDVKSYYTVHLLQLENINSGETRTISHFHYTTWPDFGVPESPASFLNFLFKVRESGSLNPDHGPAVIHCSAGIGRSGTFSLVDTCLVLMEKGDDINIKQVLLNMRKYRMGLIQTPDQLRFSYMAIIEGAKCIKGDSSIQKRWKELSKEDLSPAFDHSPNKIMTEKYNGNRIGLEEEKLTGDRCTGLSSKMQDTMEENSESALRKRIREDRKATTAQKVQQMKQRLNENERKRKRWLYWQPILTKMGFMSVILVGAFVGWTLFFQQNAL
In short: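 IC50: enzyme added last (10 nM or 0.4 nM final) to 2 mM pNPP (Km) plus varied test compound, 30 min at room temperature, NaOH quench, A405. Reversibility: enzyme preincubated with test compound 30 min before pNPP. Mode/Ki: 0.4 nM enzyme, varied pNPP and inhibitor, kinetic fit.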

[2] = target: T2, He-PTP (Homo sapiens, UniProt P35236); test: PTP activity assay with pNPP, He-PTP
T2 sequence (P35236 1-360): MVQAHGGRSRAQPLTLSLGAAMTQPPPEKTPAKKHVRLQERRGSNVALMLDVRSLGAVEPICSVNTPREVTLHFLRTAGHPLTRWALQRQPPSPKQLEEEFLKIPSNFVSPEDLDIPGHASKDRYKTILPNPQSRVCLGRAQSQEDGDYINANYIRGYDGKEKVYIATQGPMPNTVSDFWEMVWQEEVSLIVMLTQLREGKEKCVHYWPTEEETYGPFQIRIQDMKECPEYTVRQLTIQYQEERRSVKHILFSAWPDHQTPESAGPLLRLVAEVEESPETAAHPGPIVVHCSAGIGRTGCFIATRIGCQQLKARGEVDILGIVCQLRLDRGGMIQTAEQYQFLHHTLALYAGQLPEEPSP
In short: (§1)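 Reactions started by adding enzyme to mixtures with various pNPP and test-compound concentrations. Rates were fitted with an enzyme-kinetics model for Ki.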

[3] = target: T3, CD45 (Homo sapiens, UniProt P08575); test: PTP activity assay with pNPP, CD45
T3 sequence (P08575 26-1306): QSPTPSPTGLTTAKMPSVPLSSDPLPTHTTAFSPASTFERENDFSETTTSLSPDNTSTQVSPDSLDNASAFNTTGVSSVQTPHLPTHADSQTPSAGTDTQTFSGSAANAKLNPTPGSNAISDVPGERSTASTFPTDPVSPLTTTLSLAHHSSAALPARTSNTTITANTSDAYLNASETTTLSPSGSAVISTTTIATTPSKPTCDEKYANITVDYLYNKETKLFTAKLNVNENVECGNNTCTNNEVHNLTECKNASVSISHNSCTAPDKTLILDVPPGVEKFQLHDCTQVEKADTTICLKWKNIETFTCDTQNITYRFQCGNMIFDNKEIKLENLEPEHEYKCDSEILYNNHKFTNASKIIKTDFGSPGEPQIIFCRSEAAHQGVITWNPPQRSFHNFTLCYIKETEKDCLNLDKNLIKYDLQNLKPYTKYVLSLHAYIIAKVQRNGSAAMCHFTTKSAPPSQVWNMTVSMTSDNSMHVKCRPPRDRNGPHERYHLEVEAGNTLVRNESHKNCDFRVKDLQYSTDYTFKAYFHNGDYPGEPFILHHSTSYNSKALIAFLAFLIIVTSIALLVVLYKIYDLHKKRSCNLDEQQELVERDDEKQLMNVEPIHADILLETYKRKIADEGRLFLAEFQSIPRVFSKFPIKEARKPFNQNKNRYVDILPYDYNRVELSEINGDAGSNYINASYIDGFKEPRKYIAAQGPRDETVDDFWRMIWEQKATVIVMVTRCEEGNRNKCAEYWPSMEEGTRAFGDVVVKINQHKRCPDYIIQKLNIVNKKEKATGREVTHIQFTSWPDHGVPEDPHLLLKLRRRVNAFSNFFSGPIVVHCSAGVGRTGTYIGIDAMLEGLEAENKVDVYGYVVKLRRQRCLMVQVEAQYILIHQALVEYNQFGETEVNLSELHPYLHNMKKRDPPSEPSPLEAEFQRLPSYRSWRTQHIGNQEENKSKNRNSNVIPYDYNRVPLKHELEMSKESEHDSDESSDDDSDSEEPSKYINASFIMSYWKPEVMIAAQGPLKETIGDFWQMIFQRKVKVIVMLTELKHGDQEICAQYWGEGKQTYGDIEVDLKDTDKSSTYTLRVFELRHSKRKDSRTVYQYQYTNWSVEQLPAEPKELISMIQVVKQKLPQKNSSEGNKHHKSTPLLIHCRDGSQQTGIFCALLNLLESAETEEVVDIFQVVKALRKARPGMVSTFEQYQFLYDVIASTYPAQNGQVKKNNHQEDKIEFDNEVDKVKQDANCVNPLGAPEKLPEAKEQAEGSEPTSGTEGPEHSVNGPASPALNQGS
In short: as §1

[4] = target: T4, Cdc14A (Homo sapiens, UniProt Q9UNH5); test: PTP activity assay with pNPP, Cdc14A
T4 sequence (Q9UNH5 1-594): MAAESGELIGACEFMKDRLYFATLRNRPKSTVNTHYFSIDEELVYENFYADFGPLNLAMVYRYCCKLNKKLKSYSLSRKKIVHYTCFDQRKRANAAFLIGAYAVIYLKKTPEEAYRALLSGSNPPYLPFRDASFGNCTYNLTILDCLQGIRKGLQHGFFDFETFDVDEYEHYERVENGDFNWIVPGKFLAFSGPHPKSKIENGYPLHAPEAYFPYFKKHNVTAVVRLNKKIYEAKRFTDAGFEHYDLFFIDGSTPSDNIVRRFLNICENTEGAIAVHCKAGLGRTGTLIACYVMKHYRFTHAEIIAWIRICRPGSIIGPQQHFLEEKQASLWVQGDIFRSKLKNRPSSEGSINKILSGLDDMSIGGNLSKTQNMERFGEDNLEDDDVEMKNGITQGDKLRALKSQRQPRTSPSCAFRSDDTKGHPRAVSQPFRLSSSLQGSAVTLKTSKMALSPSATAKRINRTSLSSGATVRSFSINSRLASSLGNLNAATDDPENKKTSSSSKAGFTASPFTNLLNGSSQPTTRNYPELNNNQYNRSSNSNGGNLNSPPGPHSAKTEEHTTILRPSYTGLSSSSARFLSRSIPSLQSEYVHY
In short: as §1

With `CCc1ccc(C(=O)NCCCC[C@H](NC(=O)[C@H](Cc2ccc(C(F)(F)P(=O)(O)O)cc2)NC(=O)[C@H](Cc2ccccc2)NC(=O)CO[C@H]2C[C@@H](C)CC[C@@H]2C(C)C)C(N)=O)cc1` [Compound 8] the “reversibility of TC-PTP inhibition” value ([1]; IC50 without or with 30 min preincubation) was “reversible”, the “mode of TC-PTP inhibition” value ([1]; Lineweaver-Burk analysis, pNPP) was “competitive” and the Ki ([1]; TC-PTP, pNPP substrate) was 4.3 ± 0.2 nM. The Ki [2] was over 1000 nM, the Ki [3] was over 1000 nM and the Ki [4] was over 1000 nM.
